Experimental data from publication PMC3039817 (British Journal of Cancer, 2010).

Legend:
SW780 cells = experiment: Cell cycle distribution by flow cytometry; assay type: cell-based, human; settings: 500 nM, 24-h exposure
Outline: (§1)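 Cells grown in standard medium at 37 °C, 5% CO2, then exposed to 500 nM test compound or DMSO for 24 h. Harvested cells were fixed overnight in 70% ethanol at 4 °C and rehydrated in PBS pH 7.4. They were then pelleted, stained with propidium iodide/RNase in the dark at 37 °C for 30 min, and analysed by flow cytometry. Three independent experiments; ANOVA.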

RT4 cells = experiment: Cell cycle distribution by flow cytometry; assay type: cell-based, human; settings: 500 nM, 24-h exposure
Outline: as §1

RT112 cells = experiment: Cell cycle distribution by flow cytometry; assay type: cell-based, human; settings: 500 nM, 24-h exposure
Outline: as §1

MGH-U3 cells = experiment: Cell cycle distribution by flow cytometry; assay type: cell-based, human; settings: 500 nM, 24-h exposure
Outline: as §1

97-7 cells = experiment: Cell cycle distribution by flow cytometry; assay type: cell-based, human; settings: 500 nM, 24-h exposure
Outline: as §1

[1] = tested on: phospho-ERK in 94-10 cells; experiment: FGF2-induced and constitutive ERK phosphorylation in 94-10 cells; assay type: cell-based, human; settings: 500 nM, pretreated 1 h, FGF2 5 ng ml–1 + heparin 10 μg ml–1, 15 min
Outline: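 94-10 cells (FGFR1-expressing) were pretreated 1 h with or without 500 nM test compound. They were then stimulated 15 min with heparin (10 μg ml–1) with or without FGF2 (5 ng ml–1). Lysis was in RIPAE buffer (Triton X-100, EDTA, SDS, deoxycholate, glycerol, protease inhibitors in PBS), cleared at 12 700 × g, 4 °C. Protein was measured by BCA, immunoblotted for phospho-ERK, reprobed for tubulin and detected by chemiluminescence.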

[2] = Toxicity in treated xenograft-bearing animals; assay type: in vivo, Balb/c immunodeficient nude mice; settings: nude mice, 20 mg kg–1 per day i.p.
Outline: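 Male Balb/c nude mice aged 6–8 weeks carried flank trocar implants of ~2 mm3 MGH-U3, SW780 or RT112 tumour fragments. At mean 32 mm3, mice were randomised into groups of eight (untreated control or treated). Dosing was 20 mg kg−1 per day i.p. on days 0–3, plus days 6–9 for MGH-U3. Tumours were measured by caliper.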

FGFR3 = FGFR3 (Homo sapiens, UniProt P22607); experiment: FGFR3 phosphorylation in RT112 cells; assay type: cell-based; settings: 500 nM, 0–24 h
Outline: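 RT112 cells were exposed to 500 nM test compound for 0–24 h and lysed in RIPAE buffer, cleared at 12 700 × g, 4 °C. FGFR3 was immunoprecipitated with an extracellular-domain antibody. Blots were probed with anti-phosphotyrosine (4G10), then stripped (Tris pH 7.5/urea, 55 °C, 30 min) and reprobed for FGFR3. Detection was by chemiluminescence.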

FGFR3, sequence (P22607 397-758 limits assumed): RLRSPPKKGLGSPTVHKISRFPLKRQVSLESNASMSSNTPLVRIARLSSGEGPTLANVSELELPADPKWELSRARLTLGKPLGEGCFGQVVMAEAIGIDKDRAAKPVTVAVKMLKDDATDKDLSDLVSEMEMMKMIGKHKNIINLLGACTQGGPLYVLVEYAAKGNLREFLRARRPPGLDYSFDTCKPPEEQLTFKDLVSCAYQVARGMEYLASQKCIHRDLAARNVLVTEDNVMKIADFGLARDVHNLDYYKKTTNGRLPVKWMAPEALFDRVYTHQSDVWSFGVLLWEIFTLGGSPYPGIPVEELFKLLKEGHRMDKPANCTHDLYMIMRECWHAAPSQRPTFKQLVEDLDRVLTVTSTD

## CN1CCN(c2ccc3nc(-c4c(N)c5c(F)cccc5[nH]c4=O)[nH]c3c2)CC1 [TKI-258]
SW780 cells
  cell cycle distribution: no significant change in cell cycle distribution
RT4 cells
  cell cycle distribution: significant increase in the proportion of cells in G1
RT112 cells
  cell cycle distribution: significant increase in the proportion of cells in G1
MGH-U3 cells
  cell cycle distribution: significant increase in the proportion of cells in G1
97-7 cells
  cell cycle distribution: significant increase in the proportion of cells in G1

## CCN(CC)CCCCNc1ncc2cc(-c3cc(OC)cc(OC)c3)c(NC(=O)NC(C)(C)C)nc2n1 [PD173074, 1-tert-butyl-3-[6-(3,5-dimethoxy-phenyl)-2-(4-diethylamino-butylamino)-pyrido[2,3-d]pyrimidin-7-yl]-urea]
[1]
  FGF-induced and constitutive ERK phosphorylation: block both FGF-induced and constitutive ERK phosphorylation
SW780 cells
  cell cycle distribution: no significant change in cell cycle distribution
RT4 cells
  cell cycle distribution: significant increase in the proportion of cells in G1
RT112 cells
  cell cycle distribution: significant increase in the proportion of cells in G1
MGH-U3 cells
  cell cycle distribution: significant increase in the proportion of cells in G1
[2]
  toxicity in treated animals: No evidence of significant toxicity
97-7 cells
  cell cycle distribution: significant increase in the proportion of cells in G1
FGFR3
  FGFR3 phosphorylation, time-course: rapid and sustained inactivation of FGFR3
